The source of these data is ChEMBL document CHEMBL1155027, “Synthesis and proteasome inhibition of glycyrrhetinic acid derivatives” (Bioorg Med Chem, 2008).

Test [1] in a line: Inhibition of chymotrypsin-like activity of human 20S proteasome.
Test [2] in a line: Inhibition of caspase-like activity of human 20S proteasome. Summed up: (§1)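 Purified human 20S proteasome assayed with the activator PA28 (16 µg/ml) and fluorogenic substrates: Suc-Leu-Leu-Val-Tyr-AMC for chymotrypsin-like, Bz-VGR-AMC for trypsin-like, and (Z)-LLE-bNA for caspase-like activity. Fluorescence was read at 360/460 nm across a range of inhibitor concentrations. IC50 is the concentration that halves reaction velocity (ΔRFU/min), taken from a plot of velocity against log concentration.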

The nature of test [3]: Inhibition of trypsin-like activity of human 20S proteasome. The gist of the method: as §1
Test [4] relates to MT4. Briefly: Inhibition of chymotrypsin-like activity of 20S proteasome in human MT4 cells at 0.25 uM after 3 hrs. It counts as cell-based.
Test [5] concerns MT4. The test is described as follows: Inhibition of TNF-alpha-induced 20S proteasome degradation of IkappaBalpha in human MT4 cells at 1.6 uM after 3 hrs by Western blot analysis. It counts as cell-based. Summed up: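 MT4 cells pretreated with inhibitor 3 h, then TNFα 10 ng/ml for 30 min; cytosolic proteins resolved on 12% SDS-PAGE, transferred to nitrocellulose and Western blotted for IκBα, with β-actin as loading reference.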

Active and inactive are the calls of the source. The rule behind the calls is not given here. Residues, ends and D or L forms follow the SMILES beside them.

In turn, `CC1(C)[C@@H](OC(=O)COCC(=O)O)CC[C@]2(C)[C@H]3C(=O)C=C4[C@@H]5C[C@@](C)(C(=O)O)CC[C@]5(C)CC[C@@]4(C)[C@]3(C)CC[C@@H]12` returned an IC50 in test [1] of 1.93 µM. The compound `CCC(=O)O[C@H]1CC[C@]2(C)[C@H]3C(=O)C=C4[C@@H]5C[C@@](C)(C(=O)O)CC[C@]5(C)CC[C@@]4(C)[C@]3(C)CC[C@H]2C1(C)C` yielded a concentration for half-maximal inhibition (IC50) in test [1] of more than 40 µM. `CC1(C)[C@@H](OC(=O)CCC(=O)O)CC[C@]2(C)[C@H]3C(=O)C=C4[C@@H]5C[C@@](C)(C(=O)O)CC[C@]5(C)CC[C@@]4(C)[C@]3(C)CC[C@@H]12` [CARBENOXOLONE] yielded a half-maximal inhibitory concentration (IC50) in test [1] of 2.63 µM. The same measure, in the same setting: under `CC(C)(CC(=O)O[C@H]1CC[C@]2(C)[C@H]3C(=O)C=C4[C@@H]5C[C@@](C)(C(=O)O)CC[C@]5(C)CC[C@@]4(C)[C@]3(C)CC[C@H]2C1(C)C)C(=O)O` stands 0.87 µM; under `CC1(C)[C@@H](OC(=O)CCCC(=O)O)CC[C@]2(C)[C@H]3C(=O)C=C4[C@@H]5C[C@@](C)(C(=O)O)CC[C@]5(C)CC[C@@]4(C)[C@]3(C)CC[C@@H]12`, 1.39 µM; under `CC1(C)[C@@H](OC(=O)c2ccc(C(=O)O)cc2)CC[C@]2(C)[C@H]3C(=O)C=C4[C@@H]5C[C@@](C)(C(=O)O)CC[C@]5(C)CC[C@@]4(C)[C@]3(C)CC[C@@H]12`, 0.31 µM. The same measure, in the same setting: next, `CC1(C)[C@@H](OC(=O)Cc2ccc(CC(=O)O)cc2)CC[C@]2(C)[C@H]3C(=O)C=C4[C@@H]5C[C@@](C)(C(=O)O)CC[C@]5(C)CC[C@@]4(C)[C@]3(C)CC[C@@H]12`: 1.78 µM. Take `CSCC[C@@H](C=O)NC(=O)[C@H](CC(C)C)NC(=O)[C@H](CC(C)C)NC(C)=O` (Ac-Leu-Leu-Met-aldehyde): the half-inhibitory concentration (IC50) is 22.5 µM in test [2], 5.25 µM in test [1] and more than 25 µM in test [3].

Turning to `CC1(C)[C@@H](OC(=O)Cc2cccc(CC(=O)O)c2)CC[C@]2(C)[C@H]3C(=O)C=C4[C@@H]5C[C@@](C)(C(=O)O)CC[C@]5(C)CC[C@@]4(C)[C@]3(C)CC[C@@H]12`, the IC50 in test [1] stood at 1.05 µM.

For the compound `CC(=O)Cc1ccc(OCC(=O)O[C@H]2CC[C@]3(C)[C@H]4C(=O)C=C5[C@@H]6C[C@@](C)(C(=O)O)CC[C@]6(C)CC[C@@]5(C)[C@]4(C)CC[C@H]3C2(C)C)cc1`, it took 2.27 µM to reach half-maximal inhibition in test [1] (IC50). As for `CC1(C)[C@@H](OC(=O)CCCCC(=O)O)CC[C@]2(C)[C@H]3C(=O)C=C4[C@@H]5C[C@@](C)(C(=O)O)CC[C@]5(C)CC[C@@]4(C)[C@]3(C)CC[C@@H]12`, the IC50 was determined as 5.02 µM in test [2], 0.29 µM in test [1] and 3.32 µM in test [3].

For `CC(C)CC(NC(=O)[C@@]1(C)CC[C@]2(C)CC[C@]3(C)C(=CC(=O)[C@@H]4[C@@]5(C)CC[C@H](O)C(C)(C)[C@@H]5CC[C@]43C)[C@@H]2C1)C(=O)O` (stereo partly specified), the IC50 in test [1] is more than 40 µM. On the same count and under the same terms, next, `CC(C)CC(NC(=O)[C@@]1(C)CC[C@]2(C)CC[C@]3(C)C(=CC(=O)[C@@H]4[C@@]5(C)CC[C@H](OC(=O)CC(C)(C)C(=O)O)C(C)(C)[C@@H]5CC[C@]43C)[C@@H]2C1)C(=O)O` (stereo partly specified): 3.09 µM. On the same count and under the same terms, under `CC(C)C(=O)O[C@H]1CC[C@]2(C)[C@H]3C(=O)C=C4[C@@H]5C[C@@](C)(C(=O)O)CC[C@]5(C)CC[C@@]4(C)[C@]3(C)CC[C@H]2C1(C)C` stands 1.92 µM. As to `CC1(C)[C@@H](OC(=O)C/C=C/CC(=O)O)CC[C@]2(C)[C@H]3C(=O)C=C4[C@@H]5C[C@@](C)(C(=O)O)CC[C@]5(C)CC[C@@]4(C)[C@]3(C)CC[C@@H]12`, the results for the IC50 in test [2], in test [1] and in test [3] were 26.5 µM, 0.35 µM and 19.3 µM, respectively. With `CC(=O)N[C@@H](CSC(=O)C1([C@@H](O)C(C)C)NC(=O)[C@H](C)[C@@H]1O)C(=O)O` (single isomer, unassigned) [LACTACYSTIN], the IC50 in test [2] and in test [3] was more than 30 µM throughout. In turn, `CC(C)(CC(=O)O)CC(=O)O[C@H]1CC[C@]2(C)[C@H]3C(=O)C=C4[C@@H]5C[C@@](C)(C(=O)O)CC[C@]5(C)CC[C@@]4(C)[C@]3(C)CC[C@H]2C1(C)C` gave an IC50 in test [1] of 6.86 µM. The same measure, in the same setting: under `CC(=O)O[C@H]1CC[C@]2(C)[C@H]3C(=O)C=C4[C@@H]5C[C@@](C)(C(=O)O)CC[C@]5(C)CC[C@@]4(C)[C@]3(C)CC[C@H]2C1(C)C` [ACETOXOLONE] stands more than 40 µM. On the same count and under the same terms, under `CC1(C)[C@@H](OC(=O)c2ccccc2)CC[C@]2(C)[C@H]3C(=O)C=C4[C@@H]5C[C@@](C)(C(=O)O)CC[C@]5(C)CC[C@@]4(C)[C@]3(C)CC[C@@H]12` stands 2.08 µM. Still for that read-out and setting: under `COC(=O)C(CC(C)C)NC(=O)[C@@]1(C)CC[C@]2(C)CC[C@]3(C)C(=CC(=O)[C@@H]4[C@@]5(C)CC[C@H](OC(C)=O)C(C)(C)[C@@H]5CC[C@]43C)[C@@H]2C1` (stereo partly specified) stands more than 40 µM. Turning to `CC1(C)[C@@H](O)CC[C@]2(C)[C@H]3C(=O)C=C4[C@@H]5C[C@@](C)(C(=O)O)CC[C@]5(C)CC[C@@]4(C)[C@]3(C)CC[C@@H]12` [ENOXOLONE], the 50% inhibitory concentration (IC50) is more than 40 µM in test [2], 22.3 µM in test [1] and more than 40 µM in test [3].

In test [1], `CC(C(=O)O)C(C)C(=O)O[C@H]1CC[C@]2(C)[C@H]3C(=O)C=C4[C@@H]5C[C@@](C)(C(=O)O)CC[C@]5(C)CC[C@@]4(C)[C@]3(C)CC[C@H]2C1(C)C` (stereo partly specified) had an IC50 of 8.7 µM. Turning to `CC1(C)[C@@H](OC(=O)c2cccc(C(=O)O)c2)CC[C@]2(C)[C@H]3C(=O)C=C4[C@@H]5C[C@@](C)(C(=O)O)CC[C@]5(C)CC[C@@]4(C)[C@]3(C)CC[C@@H]12`, the inhibition in the test on MT4 [4] worked out at 50%. The IC50 stood at 3.56 µM in test [2], 0.22 µM in test [1] and 2.91 µM in test [3]. The result in the test with MT4 [5] was Active.
